In brackets after ≈: the same amount, converted by molar mass. Activity calls are given as the source filed them. The rule behind the calls is not given here.
Tests used:
Candida albicans = assay: Antifungal activity against Candida albicans CMCC (F) 98001 after 24 hrs by twofold microdilution broth method; assay type: functional; conditions: CMCC (F) 98001, 24 h
In short: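 Strain CMCC(F) 98001 grown in Sabouraud dextrose broth at 25 °C; inoculum diluted in SDB to 10^6 CFU. Compounds from 20,000 µg/ml DMSO stocks, twofold serial dilution across ten wells, with medium-only and organism-only controls. Incubated 24 h. MIC read by eye as the lowest concentration with no visible growth. Three replicates.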

Escherichia coli = assay: Antibacterial activity against clinical isolate of Escherichia coli after 24 hrs by twofold microdilution broth method; assay type: functional
In short: (§1)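 Clinical isolates grown in Mueller-Hinton broth at 37 °C; inoculum diluted in MHB to 10^6 CFU. Compounds from 20,000 µg/ml DMSO stocks, twofold serial dilution across ten wells, with medium-only and organism-only controls. Incubated 24 h in ambient air. MIC taken as the lowest concentration with no visible growth by eye. Three replicates.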

[1] = Cytotoxicity against rat IEC-6 cells assessed as cell survival at 10 uM after 72 hrs by MTT assay relative to control; assay type: cell-based; conditions: read-out: Survival
In short: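 IEC-6 intestinal epithelial cells were exposed to each compound at a fixed 10 µM for 72 h alongside an untreated blank control. Viability was read by MTT reduction and expressed as survival rate (SR). Compounds with SR between 70% and 100% were classed as noncytotoxic or hypocytotoxic.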

Staphylococcus aureus = assay: Antibacterial activity against clinical isolate of Staphylococcus aureus after 24 hrs by twofold microdilution broth method; assay type: functional; in short: as §1
[2] = Induction of XBP1 promoter DNA activation in rat IEC-6 cells after 48 hrs by dual luciferase reporter gene assay; assay type: cell-based; conditions: IEC-6, 48 h
IEC-6 = assay: Induction of XBP1 promoter DNA activation in rat IEC-6 cells at 10 uM after 48 hrs by dual luciferase reporter gene assay relative to control; assay type: cell-based
Mus musculus [3] = assay: Inhibition of DSS-induced acute ulcerative colitis C57BL/6J mouse model at 150 mg/kg, po qd administered for 7 days relative to control; assay type: functional; conditions: 168 h
Mus musculus [4] = assay: Antiulcerogenic activity in DSS-induced acute ulcerative colitis C57BL/6J mouse model assessed as colon macroscopic damage index at 150 mg/kg, po qd administered for 7 days (reference value: 4.13 +/- 0.78); assay type: functional
Mus musculus [5] = assay: Antiulcerogenic activity in DSS-induced acute ulcerative colitis C57BL/6J mouse model assessed as recovery of polar arrangement of IEC cells at 150 mg/kg, po qd administered for 7 days by microscopic analysis; assay type: functional, organism-based
In short: (§2)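 Colitis induced by DSS in C57BL/6J mice. Agents given orally each day: test agents at 150 mg/kg as a suspension in 0.5% CMC-Na; sulfasalazine at 500 mg/kg. At study end, colon tissue was H&E stained and examined by light microscopy at ×100 for mucosal structure, epithelial cell arrangement, crypt damage, inflammatory infiltration and ulceration.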

Mus musculus [6] = assay: Antiulcerogenic activity in DSS-induced acute ulcerative colitis C57BL/6J mouse model assessed as regular arrangement of IEC cells at 150 mg/kg, po qd administered for 7 days by microscopic analysis; assay type: functional, organism-based; in short: as §2
Mus musculus [7] = assay: Antiulcerogenic activity in DSS-induced acute ulcerative colitis C57BL/6J mouse model assessed as decrease in body weight at 150 mg/kg, po qd administered for 7 days (reference value: 23.96%); assay type: functional; parameters: scale not given: the % may be the effect or the level left
Mus musculus [8] = assay: Antiulcerogenic activity in DSS-induced acute ulcerative colitis C57BL/6J mouse model assessed as colon contracture at 150 mg/kg, po qd administered for 7 days (reference value: 41.87%); assay type: functional
Mus musculus [9] = assay: Antiulcerogenic activity in DSS-induced acute ulcerative colitis C57BL/6J mouse model assessed as colon contracture at 500 mg/kg, po qd administered for 7 days (reference value: 41.87%); assay type: functional
Mus musculus [10] = assay: Inhibition of DSS-induced acute ulcerative colitis C57BL/6J mouse model at 500 mg/kg, po qd administered for 7 days relative to control; assay type: functional; conditions: 168 h
Mus musculus [11] = assay: Antiulcerogenic activity in DSS-induced acute ulcerative colitis C57BL/6J mouse model assessed as disappearance of inflammatory edema at 500 mg/kg, po qd administered for 7 days by microscopic analysis; assay type: functional, organism-based; in short: as §2
Mus musculus [12] = assay: Antiulcerogenic activity in DSS-induced acute ulcerative colitis C57BL/6J mouse model assessed as decrease in body weight at 500 mg/kg, po qd administered for 7 days (reference value: 23.96%); assay type: functional; parameters: scale not given: the % may be the effect or the level left
Mus musculus [13] = assay: Antiulcerogenic activity in DSS-induced acute ulcerative colitis C57BL/6J mouse model assessed as colon macroscopic damage index at 500 mg/kg, po qd administered for 7 days (reference value: 4.13 +/- 0.78); assay type: functional

Row | Compound | MIC (Candida albicans) | MIC (Escherichia coli) | viability at 72 h, 10 µM [1] | MIC (Staphylococcus aureus) | also measured
1 | CCCNCc1c2n(c(=O)c3c(OC)c(OC)ccc13)CCc1cc(OC)c(OC)cc1-2 | > 250 µg/mL | > 250 µg/mL | 70 to 100% | > 250 µg/mL | 
2 | COc1cc2c(cc1OC)-c1c(C(C)=O)c3ccc(OC)c(OC)c3c[n+]1CC2.[Cl-] | > 250 µg/mL | > 250 µg/mL | 70 to 100% | > 250 µg/mL | 
3 | CCCNC(=O)c1c2n(c(=O)c3c(OC)c(OC)ccc13)CCc1cc(OC)c(OC)cc1-2 | > 250 µg/mL | > 250 µg/mL | 70 to 100% | > 250 µg/mL | 
4 | CCC(=O)c1c2[n+](cc3c(OC)c(OC)ccc13)CCc1cc(OC)c(OC)cc1-2.[Cl-] | > 250 µg/mL | > 250 µg/mL | 70 to 100% | > 250 µg/mL | EC50 [2]: 301 nM; fold change (FC) (IEC-6): 1.01
5 | CCOC(=O)CCCCCCCc1c2[n+](cc3c(OC)c(OC)ccc13)CCc1cc(OC)c(OC)cc1-2.[Cl-] | 62.5 µg/mL | 250 µg/mL | 70 to 100% | 7.81 µg/mL | 
6 | CCCCCCCCCNCc1c2n(c(=O)c3c(OC)c(OC)ccc13)CCc1cc(OC)c(OC)cc1-2 | 62.5 µg/mL (≈ 120 µM) | > 250 µg/mL | 70 to 100% | 15.6 µg/mL (≈ 29.9 µM) | 
7 | CCCC(=O)c1c2[n+](cc3c(OC)c(OC)ccc13)CCc1cc(OC)c(OC)cc1-2.[Cl-] | > 250 µg/mL | > 250 µg/mL | 70 to 100% | 250 µg/mL | EC50 [2]: 338 nM; fold change (FC) (IEC-6): 1.59
8 | CCOC(=O)CCCc1c2[n+](cc3c(OC)c(OC)ccc13)CCc1cc(OC)c(OC)cc1-2.[Cl-] | > 250 µg/mL | > 250 µg/mL | 70 to 100% | 125 µg/mL | 
9 | COc1cc2c(cc1OC)-c1c(C(=O)O)c3ccc(OC)c(OC)c3c(=O)n1CC2 | > 250 µg/mL | > 250 µg/mL | 70 to 100% | > 250 µg/mL | 
10 | COc1cc2c(cc1OC)-c1c(C=O)c3ccc(OC)c(OC)c3c(=O)n1CC2 | > 250 µg/mL | > 250 µg/mL | 70 to 100% | > 250 µg/mL | inhibition in vivo at 150 mg/kg (Mus musculus [3]): 63.2%; Activity_index (Mus musculus [4]): 2.25; EC50 [2]: 135 nM; Activity (Mus musculus [5]): Active; Activity (Mus musculus [6]): Active; fold change (FC) (IEC-6): 1.41; Activity (Mus musculus [7]): 5.92%; Activity (Mus musculus [8]): 29.24%
11 | O=C(O)c1cc(/N=N/c2ccc(S(=O)(=O)Nc3ccccn3)cc2)ccc1O [SULFASALAZINE] |  |  |  |  | Activity (Mus musculus [9]): 28.22%; inhibition in vivo at 500 mg/kg (Mus musculus [10]): 55.2%; Activity (Mus musculus [11]): Active; Activity (Mus musculus [12]): 6.01%; Activity_index (Mus musculus [13]): 3.13
12 | CCCCCC(=O)c1c2[n+](cc3c(OC)c(OC)ccc13)CCc1cc(OC)c(OC)cc1-2.[Cl-] | > 250 µg/mL | 250 µg/mL | 70 to 100% | 62.5 µg/mL | 
13 | CCCCNCc1c2n(c(=O)c3c(OC)c(OC)ccc13)CCc1cc(OC)c(OC)cc1-2 | > 250 µg/mL | > 250 µg/mL | 70 to 100% | > 250 µg/mL | 
14 | CCCCCNCc1c2n(c(=O)c3c(OC)c(OC)ccc13)CCc1cc(OC)c(OC)cc1-2 | > 250 µg/mL | > 250 µg/mL | 70 to 100% | > 250 µg/mL | 
15 | CCCCCCNCc1c2n(c(=O)c3c(OC)c(OC)ccc13)CCc1cc(OC)c(OC)cc1-2 | > 250 µg/mL | > 250 µg/mL | 70 to 100% | 250 µg/mL (≈ 520 µM) | 
16 | CCOC(=O)CCCCc1c2[n+](cc3c(OC)c(OC)ccc13)CCc1cc(OC)c(OC)cc1-2.[Cl-] | > 250 µg/mL | > 250 µg/mL | 70 to 100% | 125 µg/mL | 

Row | Compound | MIC (Candida albicans) | MIC (Escherichia coli) | viability at 72 h, 10 µM [1] | MIC (Staphylococcus aureus) | also measured
17 | CCCCCNC(=O)c1c2n(c(=O)c3c(OC)c(OC)ccc13)CCc1cc(OC)c(OC)cc1-2 | > 250 µg/mL | > 250 µg/mL | 70 to 100% | > 250 µg/mL | EC50 [2]: 1000 nM; fold change (FC) (IEC-6): 1.21
18 | COc1cc2c(cc1OC)-c1cc3ccc(OC)c(OC)c3c[n+]1CC2.[Cl-] [PALMATINE CHLORIDE] | > 250 µg/mL | > 250 µg/mL | 70 to 100% | 250 µg/mL | 
19 | CCCCCCCNCc1c2n(c(=O)c3c(OC)c(OC)ccc13)CCc1cc(OC)c(OC)cc1-2 | > 250 µg/mL | > 250 µg/mL | 70 to 100% | 125 µg/mL (≈ 253 µM) | 
20 | CCOC(=O)Cc1c2[n+](cc3c(OC)c(OC)ccc13)CCc1cc(OC)c(OC)cc1-2.[Cl-] | > 250 µg/mL | > 250 µg/mL | 70 to 100% | 250 µg/mL | 
21 | CCOC(=O)c1c2[n+](cc3c(OC)c(OC)ccc13)CCc1cc(OC)c(OC)cc1-2.[Cl-] | > 250 µg/mL | > 250 µg/mL | 70 to 100% | > 250 µg/mL | 
22 | CCCCNC(=O)c1c2n(c(=O)c3c(OC)c(OC)ccc13)CCc1cc(OC)c(OC)cc1-2 | > 250 µg/mL | > 250 µg/mL | 70 to 100% | > 250 µg/mL | 
23 | CCOC(=O)CCCCCc1c2[n+](cc3c(OC)c(OC)ccc13)CCc1cc(OC)c(OC)cc1-2.[Cl-] | > 250 µg/mL | > 250 µg/mL | 70 to 100% | 62.5 µg/mL | 
24 | COc1cc2c(cc1OC)-c1c(C(=O)NC3CC3)c3ccc(OC)c(OC)c3c(=O)n1CC2 | > 250 µg/mL | > 250 µg/mL | 70 to 100% | > 250 µg/mL | EC50 [2]: 1000 nM; fold change (FC) (IEC-6): 1.36
25 | CCCCCCCCNCc1c2n(c(=O)c3c(OC)c(OC)ccc13)CCc1cc(OC)c(OC)cc1-2 | 250 µg/mL (≈ 491 µM) | > 250 µg/mL | 70 to 100% | 31.2 µg/mL (≈ 61.4 µM) | 
26 | COc1cc2c(cc1OC)-c1c(C(=O)NCc3ccccc3)c3ccc(OC)c(OC)c3c(=O)n1CC2 | > 250 µg/mL | > 250 µg/mL | 70 to 100% | > 250 µg/mL | EC50 [2]: 834 nM; fold change (FC) (IEC-6): 1.2
27 | CCOC(=O)CCCCCCc1c2[n+](cc3c(OC)c(OC)ccc13)CCc1cc(OC)c(OC)cc1-2.[Cl-] | 125 µg/mL | > 250 µg/mL | 70 to 100% | 15.6 µg/mL | 
28 | COc1cc2c(cc1OC)-c1cc3ccc(OC)c(OC)c3c(=O)n1CC2 | > 250 µg/mL | > 250 µg/mL | 70 to 100% | > 250 µg/mL | 
29 | C[C@H]1COc2c(N3CCN(C)CC3)c(F)cc3c(=O)c(C(=O)O)cn1c23.C[C@H]1COc2c(N3CCN(C)CC3)c(F)cc3c(=O)c(C(=O)O)cn1c23.O [LEVOFLOXACIN] | > 250 µg/mL | < 1.95 µg/mL |  | < 1.95 µg/mL | 
30 | COc1cc2c(cc1OC)-c1c(C=O)c3ccc(OC)c(O)c3c(=O)n1CC2 | > 250 µg/mL | > 250 µg/mL | 70 to 100% | > 250 µg/mL | 
31 | CCCCC(=O)c1c2[n+](cc3c(OC)c(OC)ccc13)CCc1cc(OC)c(OC)cc1-2.[Cl-] | > 250 µg/mL | > 250 µg/mL | 70 to 100% | 125 µg/mL | EC50 [2]: 340 nM; fold change (FC) (IEC-6): 1.29
